From ChEMBL document CHEMBL4725435, “Second Generation of Zafirlukast Derivatives with Improved Activity against the Oral Pathogen Porphyromonas gingivalis” (ACS Med Chem Lett, 2020)
Calls of active or inactive are those of the source. The rule behind the calls is not given here.

What was measured:
Porphyromonas gingivalis [1] = assay: Antibacterial activity against Porphyromonas gingivalis 381 assessed as bacterial growth inhibition at 10 uM treated for 24 hrs by WST1 assay relative to control; assay type: functional; details: read-out: GI
In short: (§1)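 P. gingivalis 381 read by colorimetric WST-1 after 24 h. Derivatives were tested at 1, 10 and 100 μM. Tetracycline was run at 2.81 μM and ZAF at 25 and 50 μM as positive controls, with DMSO as negative control. Percent growth inhibition is versus medium-only cultures. Derivatives had 6 independent replicates per condition; controls had 36.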

Porphyromonas gingivalis [2] = assay: Antibacterial activity against Porphyromonas gingivalis 381 assessed as bacterial growth inhibition at 1 uM treated for 24 hrs by WST1 assay relative to control; assay type: functional; details: read-out: GI; in short: as §1
Porphyromonas gingivalis [3] = assay: Antibacterial activity against Porphyromonas gingivalis 381 assessed as bacterial growth inhibition at 100 uM treated for 24 hrs by WST1 assay relative to control; assay type: functional; details: read-out: GI; in short: as §1
Porphyromonas gingivalis [4] = assay: Antibacterial activity against Porphyromonas gingivalis 381 assessed as bacterial growth inhibition at 50 uM treated for 24 hrs by WST1 assay relative to control; assay type: functional; details: read-out: GI; in short: as §1
Porphyromonas gingivalis [5] = assay: Antibacterial activity against Porphyromonas gingivalis 381 assessed as bacterial growth inhibition at 25 uM treated for 24 hrs by WST1 assay relative to control; assay type: functional; details: read-out: GI; in short: as §1
[6] = Cytotoxicity against hTERT-immortalized human OKF6 cells assessed as reduction in cell density at 25 uM incubated for 24 hrs by trypan blue dye based light inverted microscopic analysis; details: okf6, 24 h
In short: (§2)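 OKF6 cells were imaged by microscopy after 24 h treatment, with derivatives at 10 μM, to judge cell morphology and density from whole-well images. Medium-only and DMSO wells served as negative controls. Staurosporine 8 μM and ZAF 25 μM served as positive controls.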

[7] = Cytotoxicity against hTERT-immortalized human OKF6 cells assessed as small and rounded cell morphology at 25 uM incubated for 24 hrs by trypan blue dye based light inverted microscopic analysis; details: okf6, 24 h; in short: as §2
Porphyromonas gingivalis [8] = assay: Antibacterial activity against Porphyromonas gingivalis 381 assessed as bacterial growth inhibition at 1 to 100 uM treated for 24 hrs by WST1 assay relative to control; assay type: functional; in short: as §1
Veillonella parvula = assay: Antibacterial activity against Veillonella parvula ATCC 10790 assessed as bacterial growth inhibition at 1 to 100 uM treated for 24 hrs by WST1 assay; assay type: functional, organism-based; details: dose microM 1-100, time 24.0 hrs
In short: (§3)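 WST-1 colorimetric growth assay across oral bacterial species, 24 h exposure. DMSO as negative control. Positive controls were ZAF at 25 and 50 μM, or penicillin/streptomycin 1X (100 U/mL penicillin, 100 μg/mL streptomycin). Percent growth inhibition is relative to cultures in medium only, averaged from six independent replicates per condition.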

[9] = Cytotoxicity against hTERT-immortalized human OKF6 cells assessed as cell viability at 1 uM incubated for 24 hrs by Annexin V-FITC/propidium iodide staining based flow cytometric analysis relative to control; details: read-out: Activity
In short: (§4)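 OKF6/hTERT oral keratinocytes were treated for 24 h, then apoptosis and necrosis were assessed by flow cytometry. DMSO served as negative control; staurosporine 8 μM and ZAF 25 μM served as positive controls. Data come from two independent experiments run in duplicate, with at least 10,000 events analysed per condition.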

[10] = Cytotoxicity against hTERT-immortalized human OKF6 cells assessed as large and flattened cell morphology at 10 uM incubated for 24 hrs by trypan blue dye based light inverted microscopic analysis; details: okf6, 24 h; in short: as §2
[11] = Cytotoxicity against hTERT-immortalized human OKF6 cells assessed as cell viability at 10 uM incubated for 24 hrs by Annexin V-FITC/propidium iodide staining based flow cytometric analysis relative to control; details: read-out: Activity; in short: as §4
[12] = Cytotoxicity against hTERT-immortalized human OKF6 cells assessed as reduction in cell density at 10 uM incubated for 24 hrs by trypan blue dye based light inverted microscopic analysis; details: okf6, 24 h; in short: as §2
Porphyromonas gingivalis [13] = assay: Bactericidal activity against Porphyromonas gingivalis 381 assessed as growth inhibition at 100 uM treated for 24 hrs under anaerobic conditions followed by culturing in blood agar plate and measured after 5 days of incubation in an anaerobic chamber by CFU assay relative to control; assay type: functional; details: read-out: GI
In short: (§5)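 P. gingivalis 381 was exposed in media for 24 h at 1, 10 or 100 μM, then grown on blood agar plates for 5 days under anaerobic conditions and counted as CFUs/mL. Percent inhibition = 100 × [CFUs/mL control − CFUs/mL experimental]/CFUs/mL control, versus medium-only bacteria. Six independent replicates per condition for test compounds, 12 for controls (tetracycline 2.81 μM, ZAF 25/50 μM, DMSO).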

[14] = system: Aggregatibacter actinomycetemcomitans; assay: Antibacterial activity against Aggregatibacter actinomycetemcomitans JP2 assessed as bacterial growth inhibition at 1 to 100 uM treated for 24 hrs by WST1 assay; assay type: functional, organism-based; details: dose microM 1-100, time 24.0 hrs; in short: as §3
Porphyromonas gingivalis [15] = assay: Bactericidal activity against Porphyromonas gingivalis 381 assessed as growth inhibition at 10 uM treated for 24 hrs under anaerobic conditions followed by culturing in blood agar plate and measured after 5 days of incubation in an anaerobic chamber by CFU assay; assay type: functional, organism-based; in short: as §5
[16] = Cytotoxicity against hTERT-immortalized human OKF6 cells assessed as small and rounded cell morphology at 8 uM incubated for 24 hrs by trypan blue dye based light inverted microscopic analysis; details: okf6, 24 h
In short: (§6)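 Immortalized oral keratinocytes (OKF6/hTERT) were exposed for 24 h to test compounds at 10 μM. Controls were staurosporine at 8 μM or zafirlukast at 25 μM (positive) and medium only or DMSO (negative). Whole-well microscope images were then scored qualitatively for cell density and morphology (size, shape, spacing between cells).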

[17] = Cytotoxicity against hTERT-immortalized human OKF6 cells assessed as reduction in cell density at 8 uM incubated for 24 hrs by trypan blue dye based light inverted microscopic analysis; details: okf6, 24 h; in short: as §6
Porphyromonas gingivalis [18] = assay: Bactericidal activity against Porphyromonas gingivalis 381 assessed as growth inhibition at 1 uM treated for 24 hrs under anaerobic conditions followed by culturing in blood agar plate and measured after 5 days of incubation in an anaerobic chamber by CFU assay relative to control; assay type: functional, organism-based; in short: as §5
[19] = Cytotoxicity against hTERT-immortalized human OKF6 cells assessed as small and rounded cell morphology at 10 uM incubated for 24 hrs by trypan blue dye based light inverted microscopic analysis; details: okf6, 24 h; in short: as §6
Porphyromonas gingivalis [20] = assay: Antibacterial activity against Porphyromonas gingivalis 381 assessed as bacterial growth inhibition at 2.81 uM treated for 24 hrs by WST1 assay relative to control; assay type: functional; details: read-out: GI; in short: as §1
[21] = dose microM 1-100, time 24.0 hrs

SMILES | inhibition of growth at 10 µM (Porphyromonas gingivalis [1]) [%] | inhibition of growth at 1 µM (Porphyromonas gingivalis [2]) [%] | inhibition of growth at 100 µM (Porphyromonas gingivalis [3]) [%] | growth inhibition (GI) (Veillonella parvula) | viability at 24 h, 1 µM [9] [%] | viability at 24 h, 10 µM [11] [%] | Activity [12] | inhibition of growth at 100 µM (Porphyromonas gingivalis [13]) [%] | growth inhibition (GI) [14] | Activity (Porphyromonas gingivalis [15]) | other results
COc1ccc(Cc2cn(C)c3ccccc23)cc1C(=O)NS(=O)(=O)c1ccccc1C | 56 | 16 | 74 |  |  |  |  |  |  |  | 
COc1cc(C(=O)NS(=O)(=O)c2ccccc2C)ccc1Cc1cn(C)c2ccc(NC(=O)OC3CCCC3)cc12 [ZAFIRLUKAST] |  |  |  |  |  |  |  |  |  |  | inhibition of growth at 50 µM (Porphyromonas gingivalis [4]): 68%; inhibition of growth at 25 µM (Porphyromonas gingivalis [5]): 70%; Activity [6]: Toxic; Activity [7]: Toxic
COc1ccc(Cc2c[nH]c3ccccc23)cc1C(=O)NS(=O)(=O)c1ccc(F)cc1 |  |  |  |  |  |  |  |  |  |  | growth inhibition (GI) (Porphyromonas gingivalis [8]; [21]): inactive
COc1ccc(Cc2cn(C)c3ccccc23)cc1C(=O)NS(=O)(=O)c1cccc(F)c1 | 57 | 14 | 73 | inactive | 76 | 49 | Non-Toxic | 100 | inactive | inactive | Activity [10]: Non-Toxic
COc1ccc(Cc2cn(C)c3ccccc23)cc1C(=O)NS(=O)(=O)c1ccc2ccccc2c1 |  |  | 58 | inactive | 76 | 49 | Toxic | 100 | inactive | inactive | Activity [10]: Non-Toxic
COc1ccc(Cc2cn(C)c3ccc([N+](=O)[O-])cc23)cc1C(=O)NS(=O)(=O)c1cccc([N+](=O)[O-])c1 | 59 | 53 | 58 |  |  |  |  |  |  |  | 
COc1ccc(Cc2cn(C)c3ccc([N+](=O)[O-])cc23)cc1C(=O)NS(=O)(=O)c1ccccc1 |  | 0 |  |  |  |  |  |  |  |  | 
CN[C@@H]1C[C@H]2O[C@@](C)([C@@H]1OC)n1c3ccccc3c3c4c(c5c6ccccc6n2c5c31)C(=O)NC4 [STAUROSPORINE] |  |  |  |  |  |  |  |  |  |  | Activity [16]: Toxic; Activity [17]: Toxic
COc1ccc(Cc2cn(C)c3ccccc23)cc1C(=O)NS(=O)(=O)c1ccccc1F |  |  | 55 |  |  |  |  |  |  |  | 
COc1ccc(Cc2cn(C)c3ccccc23)cc1C(=O)NS(=O)(=O)c1cccc([N+](=O)[O-])c1 | 50 | 18 | 58 | inactive | 76 | 49 | Non-Toxic | 100 | inactive | inactive | Activity [10]: Non-Toxic; growth inhibition (GI) (Porphyromonas gingivalis [8]; dose microM 1-100): 18%
COc1ccc(Cc2cn(C)c3ccc([N+](=O)[O-])cc23)cc1C(=O)NS(=O)(=O)c1ccc([N+](=O)[O-])cc1 | 59 | 53 | 58 | inactive | 76 | 49 | Toxic | 100 | inactive | Active | Activity (Porphyromonas gingivalis [18]): Active; Activity [19]: Toxic
COc1ccc(Cc2cn(C)c3ccc([N+](=O)[O-])cc23)cc1C(=O)NS(=O)(=O)c1ccccc1F | 59 | 53 | 58 |  |  |  |  |  |  |  | 
COc1ccc(Cc2cn(C)c3ccccc23)cc1C(=O)NS(=O)(=O)c1ccc(F)cc1 | 59 |  | 58 | inactive | 76 | 49 | Non-Toxic | 100 | inactive | inactive | Activity [10]: Non-Toxic
COc1ccc(Cc2cn(C)c3ccccc23)cc1C(=O)NS(=O)(=O)c1ccc([N+](=O)[O-])cc1 |  |  |  |  |  |  |  |  |  |  | growth inhibition (GI) (Porphyromonas gingivalis [8]; dose microM 1-100): 0%
COc1ccc(Cc2c[nH]c3ccccc23)cc1C(=O)NS(=O)(=O)c1ccc2ccccc2c1 |  |  |  |  |  |  |  |  |  |  | growth inhibition (GI) (Porphyromonas gingivalis [8]; [21]): inactive
CN(C)[C@@H]1C(O)=C(C(N)=O)C(=O)[C@@]2(O)C(O)=C3C(=O)c4c(O)cccc4[C@@](C)(O)[C@H]3C[C@@H]12 [TETRACYCLINE] |  |  |  |  |  |  |  |  |  |  | inhibition of growth at 2.81 µM (Porphyromonas gingivalis [20]): 51%
COc1ccc(Cc2c[nH]c3ccccc23)cc1C(=O)NS(=O)(=O)c1ccccc1F |  |  |  |  |  |  |  |  |  |  | growth inhibition (GI) (Porphyromonas gingivalis [8]; [21]): inactive
COc1ccc(Cc2cn(C)c3ccc([N+](=O)[O-])cc23)cc1C(=O)NS(=O)(=O)c1ccc2ccccc2c1 | 57 |  | 58 |  |  |  |  |  |  |  | 
COc1ccc(Cc2cn(C)c3ccc([N+](=O)[O-])cc23)cc1C(=O)NS(=O)(=O)c1cccc(F)c1 | 59 | 53 | 58 | inactive | 76 | 49 | Toxic | 100 | inactive | Active | Activity (Porphyromonas gingivalis [18]): Active; Activity [19]: Toxic
COc1ccc(Cc2cn(C)c3ccc([N+](=O)[O-])cc23)cc1C(=O)NS(=O)(=O)c1ccc(F)cc1 | 59 |  | 58 |  |  |  |  |  |  |  | 
